In the array DNA melting data of Ke et al. (doi:10.1101/2024.01.08.574731) one finds Tm and folding enthalpy data, which are given here for 38 sequences.

Data set [1] is described as follows: melting temperature; fluorescence melt of hairpins on a sequencing array, two-state fit, raised by 9.35 °C to match UV melts. Particulars: sodium 0.088 M. An outline of the steps: (§1)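 Folding enthalpy and melting temperature come from bootstrapped two-state fits to Cy3 fluorescence of library hairpins carrying annealed Cy3 and quencher oligos on a sequenced MiSeq flow cell. Imaging was done in 50 mM Na-HEPES pH 8.0, 25 mM NaCl, stepping by 2.5 °C up to 60 °C, and signals were normalised to pre-quench Cy3 and to control constructs. Results of four replicates were combined by inverse variance, and fitted temperatures were raised by 9.35 °C to match UV melts.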

The nature of data set [2]: folding enthalpy; higher = less favourable; fluorescence melt of hairpins on a sequencing array, two-state fit. To be noted: sodium 0.088 M. An outline of the steps: as §1

Turning to GATCCAGTTATGGATC ((((((....)))))), in data set [1], the Tm amounted to 58.4 °C. In data set [2], the folding enthalpy is -46.4 kcal/mol.

As to GATCCAGTTGTGGATC ((((((....)))))), the Tm in data set [1] was 50.4 °C. Besides, the folding enthalpy in data set [2] was -38.6 kcal/mol.

GATCCAGTTTGGATC ((((((...)))))): the Tm in data set [1] was 52.6 °C. The folding enthalpy in data set [2] is -32.4 kcal/mol.

GATCCATAAGTGGATC ((((((....)))))): the Tm in data set [1] came out at 51.9 °C. Further, the folding enthalpy in data set [2] is -39.2 kcal/mol.

In the case of GATCCATACGTGGATC ((((((....)))))), in data set [1], the Tm turned out to be 54.5 °C. In data set [2], the folding enthalpy is -51 kcal/mol.

Take GATCCATACTTGGATC ((((((....)))))): in data set [1], the Tm came out at 54.4 °C. The folding enthalpy in data set [2] is -37.3 kcal/mol.

On to GATCCATCATGGATC ((((((...)))))), for which, in data set [1], the Tm was determined as 52.5 °C. Further, the folding enthalpy in data set [2] is -32.5 kcal/mol.

Regarding GATCCATCCCTGGATC ((((((....)))))), the Tm in data set [1] came to 51 °C. Also, the folding enthalpy in data set [2] was -35.4 kcal/mol.

Take GATCCATGATGGATC ((((((...)))))): the Tm in data set [1] worked out at 49.6 °C. In addition, in data set [2], the folding enthalpy was -34.2 kcal/mol.

GATCCATGCTTGGATC ((((((....)))))): the Tm in data set [1] is 55.1 °C. Further, the folding enthalpy in data set [2] is -43.6 kcal/mol.

For the sequence GATCCATGGATGGATC ((((((....)))))), the Tm in data set [1] is 53 °C. The folding enthalpy in data set [2] is -39.1 kcal/mol.

On to GATCCATGTTGGATC ((((((...)))))), for which the Tm in data set [1] came to 52 °C. Moreover, in data set [2], the folding enthalpy was -36.8 kcal/mol.

As to GATCCATGTTTGGATC ((((((....)))))), in data set [1], the Tm is 53.8 °C. The folding enthalpy in data set [2] is -42.8 kcal/mol.

Take GATCCATTGGTGGATC ((((((....)))))): in data set [1], the Tm amounted to 53 °C. Also, in data set [2], the folding enthalpy is -44.4 kcal/mol.

As for GATCCCACCCGGGATC ((((((....)))))), the Tm in data set [1] was determined as 60 °C. Besides, the folding enthalpy in data set [2] was -41.1 kcal/mol.

For the sequence GATCCCACCGGGGATC ((((((....)))))), the Tm in data set [1] amounted to 63.7 °C. In data set [2], the folding enthalpy was -32.3 kcal/mol.

As to GATCCCACCTGGGATC ((((((....)))))), the Tm in data set [1] was determined as 60.1 °C. Also, the folding enthalpy in data set [2] was -35.6 kcal/mol.

For GATCCCACTAGGGATC ((((((....)))))), the Tm in data set [1] was 65.9 °C. For the same sequence, the folding enthalpy in data set [2] was -33.1 kcal/mol.

Regarding GATCCCACTGGGATC ((((((...)))))), in data set [1], the Tm came out at 60.9 °C. In data set [2], the folding enthalpy is -34.8 kcal/mol.

With GATCCCAGAGGGATC ((((((...)))))), the Tm in data set [1] was 68.5 °C. Besides, the folding enthalpy in data set [2] was -34.2 kcal/mol.

For GATCCCAGCCGGGATC ((((((....)))))), the Tm in data set [1] was 64.2 °C. Moreover, in data set [2], the folding enthalpy is -32.8 kcal/mol.

As for GATCCCAGGGGGGATC ((((((....)))))), the Tm in data set [1] is 59.2 °C. For the same sequence, in data set [2], the folding enthalpy is -32.3 kcal/mol.

In the case of GATCCCAGTAGGGATC ((((((....)))))), the Tm in data set [1] amounted to 66 °C. The folding enthalpy in data set [2] is -35 kcal/mol.

For the sequence GATCCCAGTCGGGATC ((((((....)))))), in data set [1], the Tm is 61.3 °C. For the same sequence, in data set [2], the folding enthalpy is -33.4 kcal/mol.

On to GATCCCAGTTGGGATC ((((((....)))))), for which the Tm in data set [1] amounted to 61.2 °C. Also, the folding enthalpy in data set [2] was -42 kcal/mol.

GATCCCATACGGGATC ((((((....)))))): the Tm in data set [1] was 64.6 °C. In addition, in data set [2], the folding enthalpy is -38.5 kcal/mol.

In the case of GATCCCATTGGGATC ((((((...)))))), in data set [1], the Tm was determined as 65.5 °C. Also, the folding enthalpy in data set [2] is -31.9 kcal/mol.

On to GATCCCATTGGGGATC ((((((....)))))), for which the Tm in data set [1] was determined as 62.1 °C. The folding enthalpy in data set [2] is -38.2 kcal/mol.

For the sequence GATCCCCACGGGATC ((((((...)))))), in data set [1], the Tm came out at 63.4 °C. In data set [2], the folding enthalpy was -34.9 kcal/mol.

On to GATCCCCATCGGGATC ((((((....)))))), for which the Tm in data set [1] was 58.2 °C. For the same sequence, the folding enthalpy in data set [2] is -35.4 kcal/mol.

For GATCCCCCAGGGATC ((((((...)))))), the Tm in data set [1] amounted to 63.8 °C. Further, in data set [2], the folding enthalpy was -33.9 kcal/mol.

On to GATCCCCCAGGGGATC ((((((....)))))), for which, in data set [1], the Tm was 65.2 °C. The folding enthalpy in data set [2] was -36.4 kcal/mol.

With GATCCCCCCGGGGATC ((((((....)))))), in data set [1], the Tm is 65.9 °C. In addition, the folding enthalpy in data set [2] is -39.7 kcal/mol.

GATCCCCCGGGGGATC ((((((....)))))): the Tm in data set [1] was 66 °C. Further, the folding enthalpy in data set [2] was -41.4 kcal/mol.

On to GATCCCCGAGGGGATC ((((((....)))))), for which the Tm in data set [1] is 68.5 °C. The folding enthalpy in data set [2] was -37.2 kcal/mol.

Turning to GATCCCCGCGGGGATC ((((((....)))))), the Tm in data set [1] turned out to be 67.4 °C. Besides, the folding enthalpy in data set [2] was -38.8 kcal/mol.

For GATCCCCGGGGGGATC ((((((....)))))), the Tm in data set [1] worked out at 66.6 °C. The folding enthalpy in data set [2] was -29.9 kcal/mol.

For GATCCCCGTGGGATC ((((((...)))))), the Tm in data set [1] was 65.2 °C. The folding enthalpy in data set [2] is -27.8 kcal/mol.
